# Reference: ChEMBL document CHEMBL2046381, “Defining the mechanism of action and enzymatic selectivity of psammaplin A against its epigenetic targets” (J Med Chem, 2012)
# Activity calls are given as the source filed them.
# Key:
# [1] = biological target: T1, Protein deacetylase HDAC6 (Homo sapiens, UniProt Q9UBN7); assay: Inhibition of human recombinant HDAC6 using Boc-lys(Ac)-AMC as substrate preincubated for 20 mins with substrate measured after 60 mins by fluorescence analysis
# T1 sequence (Q9UBN7 whole entry): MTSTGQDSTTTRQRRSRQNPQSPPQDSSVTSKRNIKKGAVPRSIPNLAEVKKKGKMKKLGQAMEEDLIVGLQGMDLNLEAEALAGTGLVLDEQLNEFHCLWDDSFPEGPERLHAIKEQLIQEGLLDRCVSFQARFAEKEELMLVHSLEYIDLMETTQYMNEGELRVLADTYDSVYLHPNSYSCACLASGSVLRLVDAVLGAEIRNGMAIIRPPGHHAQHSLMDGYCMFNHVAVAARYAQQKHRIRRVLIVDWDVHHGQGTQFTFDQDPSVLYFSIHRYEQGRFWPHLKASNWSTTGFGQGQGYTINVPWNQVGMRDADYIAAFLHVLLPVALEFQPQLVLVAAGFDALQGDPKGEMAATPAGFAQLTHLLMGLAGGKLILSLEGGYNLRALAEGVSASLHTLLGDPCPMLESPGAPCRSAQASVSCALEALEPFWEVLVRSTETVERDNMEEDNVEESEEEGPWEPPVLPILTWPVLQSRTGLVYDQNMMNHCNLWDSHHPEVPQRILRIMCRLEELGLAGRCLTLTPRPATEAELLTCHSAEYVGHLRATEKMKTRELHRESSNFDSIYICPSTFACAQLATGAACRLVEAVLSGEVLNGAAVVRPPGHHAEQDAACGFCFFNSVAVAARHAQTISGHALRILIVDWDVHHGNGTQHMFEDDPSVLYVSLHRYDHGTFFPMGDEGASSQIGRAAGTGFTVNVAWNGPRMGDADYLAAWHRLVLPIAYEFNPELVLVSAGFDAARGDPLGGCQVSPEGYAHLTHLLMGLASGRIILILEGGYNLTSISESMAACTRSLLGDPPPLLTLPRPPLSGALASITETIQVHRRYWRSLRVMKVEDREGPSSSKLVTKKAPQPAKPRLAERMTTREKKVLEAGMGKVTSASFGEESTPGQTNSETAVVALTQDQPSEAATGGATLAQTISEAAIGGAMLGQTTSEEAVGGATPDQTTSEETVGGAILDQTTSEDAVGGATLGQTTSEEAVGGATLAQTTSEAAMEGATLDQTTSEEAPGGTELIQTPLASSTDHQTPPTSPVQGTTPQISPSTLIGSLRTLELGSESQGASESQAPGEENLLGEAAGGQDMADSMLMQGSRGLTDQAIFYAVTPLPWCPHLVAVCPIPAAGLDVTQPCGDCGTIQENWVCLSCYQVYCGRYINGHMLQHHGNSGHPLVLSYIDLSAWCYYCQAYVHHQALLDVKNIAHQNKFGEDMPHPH
# [2] = biological target: Histone deacetylase 1 (Homo sapiens, UniProt Q13547); assay: Inhibition of human recombinant HDAC1 using Boc-lys(Ac)-AMC as substrate preincubated for 20 mins with substrate measured after 60 mins by fluorescence analysis
# Histone deacetylase 1, sequence (Q13547 whole entry): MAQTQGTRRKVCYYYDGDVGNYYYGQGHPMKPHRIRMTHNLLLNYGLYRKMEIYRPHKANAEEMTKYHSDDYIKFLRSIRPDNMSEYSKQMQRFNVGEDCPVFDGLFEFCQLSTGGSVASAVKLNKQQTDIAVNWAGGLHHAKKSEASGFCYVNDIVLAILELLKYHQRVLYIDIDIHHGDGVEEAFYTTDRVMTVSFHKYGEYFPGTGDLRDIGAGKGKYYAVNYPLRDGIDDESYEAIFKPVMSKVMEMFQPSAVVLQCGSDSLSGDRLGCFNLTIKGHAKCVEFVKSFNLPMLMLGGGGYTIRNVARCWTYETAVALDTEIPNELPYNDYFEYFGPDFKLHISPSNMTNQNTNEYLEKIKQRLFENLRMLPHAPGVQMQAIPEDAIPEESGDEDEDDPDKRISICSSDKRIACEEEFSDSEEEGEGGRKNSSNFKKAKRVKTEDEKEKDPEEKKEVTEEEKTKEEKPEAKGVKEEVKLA
# [3] = biological target: T2, Histone deacetylase-like amidohydrolase (Alcaligenes sp. (strain DSM 11172) (Bordetella sp. (strain FB188))) (UniProt Q70I53); assay: Inhibition of Bordetella sp. (strain FB188) N-terminus His-tagged HDAH expressed in Escherichia coli BL21 (DE3) up to 100 uM; settings: Alcaligenaceae bacterium FB188
# T2 sequence (whole entry): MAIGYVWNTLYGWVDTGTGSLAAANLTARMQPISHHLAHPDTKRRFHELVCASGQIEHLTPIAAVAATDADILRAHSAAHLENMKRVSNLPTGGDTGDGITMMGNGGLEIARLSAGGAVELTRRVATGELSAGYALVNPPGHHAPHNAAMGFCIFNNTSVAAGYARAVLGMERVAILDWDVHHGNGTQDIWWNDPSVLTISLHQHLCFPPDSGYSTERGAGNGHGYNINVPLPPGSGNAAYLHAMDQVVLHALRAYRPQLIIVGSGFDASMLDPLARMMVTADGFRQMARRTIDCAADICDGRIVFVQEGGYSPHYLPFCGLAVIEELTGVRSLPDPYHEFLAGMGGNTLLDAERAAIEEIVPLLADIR
# In short: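 Recombinant N-terminal His6-tagged HDAH from Bordetella strain FB188, expressed in E. coli BL21, purified on zinc-loaded His-Trap column, eluted with 500 mM imidazole, dialyzed into assay buffer (>98% pure by SDS-PAGE). Tested directly against compounds; thiols generated in situ from disulfides with TCEP.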
# [4] = biological target: DNA (cytosine-5)-methyltransferase 1 (Homo sapiens, UniProt P26358); assay: Inhibition of full length N-terminal His6-tagged human DNMT1 at 120 uM after 1 hr by fluorescence analysis
# DNA (cytosine-5)-methyltransferase 1, sequence (P26358 whole entry): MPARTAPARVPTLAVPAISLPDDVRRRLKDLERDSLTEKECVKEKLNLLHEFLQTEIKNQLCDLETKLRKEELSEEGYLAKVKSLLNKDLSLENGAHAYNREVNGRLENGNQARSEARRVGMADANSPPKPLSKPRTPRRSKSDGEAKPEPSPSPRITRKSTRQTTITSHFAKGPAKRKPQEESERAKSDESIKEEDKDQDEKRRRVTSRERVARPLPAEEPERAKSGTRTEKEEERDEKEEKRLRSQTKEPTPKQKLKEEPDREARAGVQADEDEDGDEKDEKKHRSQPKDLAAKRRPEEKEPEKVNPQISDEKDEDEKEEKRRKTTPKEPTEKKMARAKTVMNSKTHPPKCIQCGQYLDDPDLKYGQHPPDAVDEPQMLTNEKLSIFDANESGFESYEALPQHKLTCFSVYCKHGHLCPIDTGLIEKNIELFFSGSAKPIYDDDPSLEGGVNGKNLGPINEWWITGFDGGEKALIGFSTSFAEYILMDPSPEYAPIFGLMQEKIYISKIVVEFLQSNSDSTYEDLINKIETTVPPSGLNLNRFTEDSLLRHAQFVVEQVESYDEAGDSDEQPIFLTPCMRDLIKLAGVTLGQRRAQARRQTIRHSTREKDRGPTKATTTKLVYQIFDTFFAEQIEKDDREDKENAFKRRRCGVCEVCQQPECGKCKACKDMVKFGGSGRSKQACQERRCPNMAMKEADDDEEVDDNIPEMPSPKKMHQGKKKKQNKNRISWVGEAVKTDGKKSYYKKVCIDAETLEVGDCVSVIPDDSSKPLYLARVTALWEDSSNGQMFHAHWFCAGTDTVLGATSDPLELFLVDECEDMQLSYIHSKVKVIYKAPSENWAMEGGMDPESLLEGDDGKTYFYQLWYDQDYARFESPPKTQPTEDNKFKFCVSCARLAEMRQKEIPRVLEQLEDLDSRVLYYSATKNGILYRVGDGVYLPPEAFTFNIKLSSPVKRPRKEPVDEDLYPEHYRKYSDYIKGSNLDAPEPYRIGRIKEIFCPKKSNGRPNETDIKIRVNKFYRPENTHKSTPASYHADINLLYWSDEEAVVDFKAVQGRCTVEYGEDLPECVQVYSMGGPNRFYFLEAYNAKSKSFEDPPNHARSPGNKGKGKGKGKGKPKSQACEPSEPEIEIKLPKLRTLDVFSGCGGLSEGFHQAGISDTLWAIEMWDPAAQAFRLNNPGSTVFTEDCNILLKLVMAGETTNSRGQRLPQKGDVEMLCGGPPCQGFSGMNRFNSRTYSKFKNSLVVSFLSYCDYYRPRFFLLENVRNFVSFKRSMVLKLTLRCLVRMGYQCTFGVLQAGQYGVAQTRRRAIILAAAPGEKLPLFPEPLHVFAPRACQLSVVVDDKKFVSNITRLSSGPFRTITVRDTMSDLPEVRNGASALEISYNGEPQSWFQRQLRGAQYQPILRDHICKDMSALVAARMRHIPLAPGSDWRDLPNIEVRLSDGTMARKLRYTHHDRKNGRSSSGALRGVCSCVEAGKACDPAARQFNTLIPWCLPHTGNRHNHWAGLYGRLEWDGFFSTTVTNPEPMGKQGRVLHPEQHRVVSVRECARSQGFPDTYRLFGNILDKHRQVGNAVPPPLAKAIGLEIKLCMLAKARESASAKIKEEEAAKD
# In short: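 Baculovirus-expressed DNMT1 (80 nM final) with SAM (10 μM final) and hemimethylated hairpin oligo (125 nM final) in MOPS buffer pH 6.5 with 1 mM DTT, 1 h room temperature. Stopped with Gla1 plus 125 μM SAH, developed 7 h; fluorescence Ex 485/Em 520 nm. Thiols made in situ by TCEP reduction; no SAM as full-inhibition control.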
# [5] = test system: MCF7; assay: Growth inhibition of human MCF7 cells after 96 hrs by sulphorhodamine B assay; format: functional; settings: MCF7, 96 h
# In short: (§1)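 SRB growth assay; MCF7 and WI38 seeded 4000 cells/well, A549 2000 cells/well, attached overnight, then exposed to freshly made drug solutions (0.1 to 50 μM) for 96 h. Fixed with cold 10% TCA, stained with 0.4% SRB; absorbance at 540 nm as percent of untreated control, IC50 from mean absorbance.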
# [6] = test system: A549; assay: Growth inhibition of human A549 cells after 96 hrs by sulphorhodamine B assay; format: functional; settings: A549, 96 h; in short: as §1
structure (smiles),measurement,setting,value
COc1cc(C/C(=N\O)C(=O)NCCS)ccc1SC,IC50,[1],1400 nM
same,IC50,[2],0.6 nM
same,inhibition,[3],inactive
COc1ccc(C/C(=N\O)C(=O)NCCSSCCNC(=O)/C(Cc2ccc(OC)c(OC)c2)=N/O)cc1OC,inhibition,[3],inactive
COc1ccc(C/C(=N\N)C(=O)NCCSC)cc1Br,IC50,[1],> 50000 nM
same,IC50,[2],12600 nM
same,inhibition,[3],inactive
O=C(NCCS)/C(Cc1cccc([N+](=O)[O-])c1)=N/O,inhibition,[4],inactive
same,IC50,[1],1200 nM
same,IC50,[2],1 nM
same,inhibition,[3],inactive
COc1ccc(C/C(=N\N)C(=O)NCCS)cc1Br,IC50,[1],320 nM
same,IC50,[2],6 nM
same,inhibition,[3],inactive
COc1cc(C/C(=N\O)C(=O)NCCS)cc(I)c1OC,inhibition,[4],inactive
same,IC50,[1],270 nM
same,IC50,[2],1 nM
same,inhibition,[3],inactive
COc1ccc(CC(=O)C(=O)NCCS)cc1Br,IC50,[1],250 nM
same,IC50,[2],1100 nM
same,inhibition,[3],inactive
CSc1ccc(C/C(=N\O)C(=O)NCCS)cc1Br,inhibition,[4],inactive
same,IC50,[1],190 nM
same,IC50,[2],0.48 nM
same,inhibition,[3],inactive
O=C(NCCCSCCNC(=O)/C(Cc1ccc(O)c(Br)c1)=N/O)/C(Cc1ccc(O)c(Br)c1)=N/O,inhibition,[4],inactive
same,inhibition,[3],inactive
N/N=C(\Cc1ccc(O)c(Br)c1)C(=O)NCCSSCCNC(=O)/C(Cc1ccc(O)c(Br)c1)=N/N,GI50,[5],3.81 µM
same,IC50,[1],5000 nM
same,IC50,[2],6100 nM
same,inhibition,[3],inactive
same,GI50,[6],18.8 µM
COc1ccc(C/C(=N\O)C(=O)NCCS)cc1I,inhibition,[4],inactive
same,IC50,[1],240 nM
same,IC50,[2],1 nM
same,inhibition,[3],inactive
CO/N=C(\Cc1ccc(OC)c(Br)c1)C(=O)NCCS,inhibition,[4],inactive
same,IC50,[1],2700 nM
same,IC50,[2],15 nM
same,inhibition,[3],inactive
CN(C)c1ccc(C/C(=N\O)C(=O)NCCSSCCNC(=O)/C(Cc2ccc(N(C)C)cc2)=N/O)cc1,inhibition,[3],inactive
O=C(NCCS)/C(Cc1cc(Br)c(O)c(Br)c1)=N/O,inhibition,[4],inactive
same,IC50,[1],790 nM
same,IC50,[2],0.2 nM
same,inhibition,[3],inactive
CN(C)c1ccc(C/C(=N\O)C(=O)NCCSSCCNC(=O)/C(Cc2ccc(N(C)C)c(Br)c2)=N/O)cc1Br,inhibition,[3],inactive
CN(C)c1ccc(C/C(=N\O)C(=O)NCCS)cc1Br,inhibition,[4],inactive
same,IC50,[1],700 nM
same,IC50,[2],4 nM
same,inhibition,[3],inactive
CO/N=C(\Cc1ccc(OC)c(Br)c1)C(=O)NCCSSCCNC(=O)/C(Cc1ccc(OC)c(Br)c1)=N/OC,IC50,[1],> 50000 nM
same,IC50,[2],220 nM
same,inhibition,[3],inactive
O=C(NCCCCCCNC(=O)/C(Cc1ccc(O)c(Br)c1)=N/O)/C(Cc1ccc(O)c(Br)c1)=N/O,inhibition,[4],inactive
same,inhibition,[3],inactive
COc1ccc(C/C(=N\O)C(=O)NCCSSCCNC(=O)/C(Cc2ccc(OC)c(Br)c2)=N/O)cc1Br,IC50,[1],2000 nM
same,IC50,[2],43 nM
O=C(NCCS)/C(Cc1ccc(F)cc1)=N/O,inhibition,[4],inactive
same,IC50,[1],2900 nM
same,IC50,[2],7 nM
same,inhibition,[3],inactive
COc1ccc(CC(=O)C(=O)NCCSSCCNC(=O)C(=O)Cc2ccc(OC)c(Br)c2)cc1Br,IC50,[1],8000 nM
same,IC50,[2],9000 nM
same,inhibition,[3],inactive
COc1cc(C/C(=N\O)C(=O)NCCSSCCNC(=O)/C(Cc2cc(I)c(OC)c(OC)c2)=N/O)cc(I)c1OC,inhibition,[3],inactive
O=C(NCCS)/C(Cc1ccc(O)cc1)=N/O,inhibition,[4],inactive
same,IC50,[1],1700 nM
same,IC50,[2],4 nM
same,inhibition,[3],inactive
COc1ccc(C/C(=N\O)C(=O)NCCSC)cc1Br,IC50,[1],> 50000 nM
same,IC50,[2],23300 nM
CSc1ccc(C/C(=N\O)C(=O)NCCS)cc1,inhibition,[4],inactive
same,IC50,[1],1300 nM
same,IC50,[2],2 nM
same,inhibition,[3],inactive
CN(C)c1ccc(C/C(=N\O)C(=O)NCCS)cc1,inhibition,[4],inactive
same,IC50,[1],2300 nM
same,IC50,[2],1 nM
same,inhibition,[3],inactive
O=C(NCCSSCCNC(=O)/C(Cc1cc(Br)cc([N+](=O)[O-])c1)=N/O)/C(Cc1cc(Br)cc([N+](=O)[O-])c1)=N/O,inhibition,[3],inactive
CSCCNC(=O)C(=O)Cc1ccc(O)c(Br)c1,GI50,[5],18.3 µM
same,IC50,[1],30000 nM
same,IC50,[2],7300 nM
same,inhibition,[3],inactive
same,GI50,[6],> 50 µM
O=C(NCCSSCCNC(=O)/C(Cc1ccc(O)cc1)=N/O)/C(Cc1ccc(O)cc1)=N/O,inhibition,[3],inactive
CSc1ccc(C/C(=N\O)C(=O)NCCSSCCNC(=O)/C(Cc2ccc(SC)cc2)=N/O)cc1,inhibition,[3],inactive
COc1cc(C/C(=N\O)C(=O)NCCSSCCNC(=O)/C(Cc2ccc(SC)c(OC)c2)=N/O)ccc1SC,inhibition,[3],inactive
COc1ccc(C/C(=N\O)C(=O)NCCS)cc1OC,inhibition,[4],inactive
same,IC50,[1],2700 nM
same,IC50,[2],3 nM
same,inhibition,[3],inactive
O=C(NCCS)/C(Cc1cc(Br)cc([N+](=O)[O-])c1)=N/O,inhibition,[4],inactive
same,IC50,[1],740 nM
same,IC50,[2],5 nM
same,inhibition,[3],inactive
COc1ccc(C/C(=N\N)C(=O)NCCSSCCNC(=O)/C(Cc2ccc(OC)c(Br)c2)=N/N)cc1Br,IC50,[1],> 50000 nM
same,IC50,[2],3000 nM
same,inhibition,[3],inactive
CSc1ccc(C/C(=N\O)C(=O)NCCSSCCNC(=O)/C(Cc2ccc(SC)c(Br)c2)=N/O)cc1Br,inhibition,[3],inactive
O=C(NCCSSCCNC(=O)/C(Cc1cc(Br)c(O)c(Br)c1)=N/O)/C(Cc1cc(Br)c(O)c(Br)c1)=N/O,inhibition,[3],inactive
COc1ccc(C/C(=N\O)C(=O)NCCSSCCNC(=O)/C(Cc2ccc(OC)c(I)c2)=N/O)cc1I,inhibition,[3],inactive
O=C(NCCSSCCNC(=O)/C(Cc1ccc(F)cc1)=N/O)/C(Cc1ccc(F)cc1)=N/O,inhibition,[3],inactive
CO/N=C(\Cc1ccc(OC)c(Br)c1)C(=O)NCCSC,IC50,[1],> 50000 nM
same,IC50,[2],> 50000 nM
same,inhibition,[3],inactive
O=C(CCc1ccc(O)c(Br)c1)NCCSSCCNC(=O)CCc1ccc(O)c(Br)c1,IC50,[1],20200 nM
same,IC50,[2],> 50000 nM
same,inhibition,[3],inactive
COc1ccc(CC(=O)C(=O)NCCSC)cc1Br,IC50,[1],> 50000 nM
same,IC50,[2],> 50000 nM
same,inhibition,[3],inactive
O=C(NCCSSCCNC(=O)/C(Cc1cccc([N+](=O)[O-])c1)=N/O)/C(Cc1cccc([N+](=O)[O-])c1)=N/O,inhibition,[3],inactive
